What was measured:
Hepatitis C virus [1] = assay: Inhibition of Hepatitis C virus genotype 1b NS3/4A protease V170A mutant; parameters: species or system Hepatitis C virus subtype 1b
Summary of the method: (§1)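 Panel of genotype 1b NS3 protease enzymes (wild type and mutants). IC50 and IC90 are averages ± standard error from 2 independent assays. Fold change versus wild type given in parentheses.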

Cathepsin S = Cathepsin S (Homo sapiens, UniProt P25774); assay: Inhibition of human cathepsin S
Hepatitis C virus [2] = assay: Ratio of EC90 for Hepatitis C virus genotype 1b NS3/4A protease D168V mutant to EC90 Hepatitis C virus genotype 1b wild type NS3/4A protease; parameters: species or system Hepatitis C virus subtype 1b
Summary of the method: (§2)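 Genotype 1b NS3 protease enzyme panel: wild type plus resistance mutants A156T, R155K, D168V, V36M, A156S, V170A and D168A. […] Resistance is expressed as the fold increase of each mutant's value over the wild-type value.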

Prothrombin = Prothrombin (Homo sapiens, UniProt P00734); assay: Inhibition of human thrombin
Hepatitis C virus [3] = assay: Inhibition of Hepatitis C virus genotype 1b NS3/4A protease A156S mutant; parameters: species or system Hepatitis C virus subtype 1b; summary of the method: as §1
Hepatitis C virus [4] = assay: Ratio of EC50 for Hepatitis C virus genotype 1b NS3/4A protease V170A mutant to EC50 Hepatitis C virus genotype 1b wild type NS3/4A protease; parameters: species or system Hepatitis C virus subtype 1b; summary of the method: as §2
Hepatitis C virus [5] = assay: Ratio of EC50 for Hepatitis C virus genotype 1b NS3/4A protease A156S mutant to EC50 Hepatitis C virus genotype 1b wild type NS3/4A protease; parameters: species or system Hepatitis C virus subtype 1b; summary of the method: as §2
Hepatitis C virus [6] = assay: Inhibition of Hepatitis C virus genotype 1b NS3/4A protease A156T mutant; parameters: species or system Hepatitis C virus subtype 1b; summary of the method: as §1
Hepatitis C virus [7] = assay: Inhibition of Hepatitis C virus genotype 1b NS3/4A protease V36M mutant; parameters: species or system Hepatitis C virus subtype 1b; summary of the method: as §1
Hepatitis C virus [8] = assay: Ratio of EC90 for Hepatitis C virus genotype 1b NS3/4A protease V170A mutant to EC90 Hepatitis C virus genotype 1b wild type NS3/4A protease; parameters: species or system Hepatitis C virus subtype 1b; summary of the method: as §2
Plasminogen = Plasminogen (Homo sapiens, UniProt P00747); assay: Inhibition of human plasmin
Plasminogen, sequence (P00747 97-580 limits assumed): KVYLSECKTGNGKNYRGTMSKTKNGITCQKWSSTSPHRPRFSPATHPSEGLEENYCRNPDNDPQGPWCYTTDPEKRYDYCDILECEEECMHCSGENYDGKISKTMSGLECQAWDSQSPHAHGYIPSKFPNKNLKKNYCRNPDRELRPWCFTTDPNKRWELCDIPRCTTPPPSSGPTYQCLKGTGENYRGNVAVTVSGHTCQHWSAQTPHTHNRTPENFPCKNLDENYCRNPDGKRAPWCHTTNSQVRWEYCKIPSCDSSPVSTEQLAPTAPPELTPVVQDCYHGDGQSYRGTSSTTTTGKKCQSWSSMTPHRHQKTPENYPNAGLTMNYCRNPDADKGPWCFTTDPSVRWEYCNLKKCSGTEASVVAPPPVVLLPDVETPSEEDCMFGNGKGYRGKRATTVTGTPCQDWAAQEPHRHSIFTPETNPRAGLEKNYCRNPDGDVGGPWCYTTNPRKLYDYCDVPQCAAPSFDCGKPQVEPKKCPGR
Plasminogen, sequence (P00747 581-810 limits assumed): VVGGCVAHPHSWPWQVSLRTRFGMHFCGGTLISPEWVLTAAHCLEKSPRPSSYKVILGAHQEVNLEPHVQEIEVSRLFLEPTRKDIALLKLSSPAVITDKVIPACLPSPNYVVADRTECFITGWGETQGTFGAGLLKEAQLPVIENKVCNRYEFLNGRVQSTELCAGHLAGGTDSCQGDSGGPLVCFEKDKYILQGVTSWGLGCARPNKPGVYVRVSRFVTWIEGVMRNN

[9] = target: T1, Neutrophil elastase (Homo sapiens) (UniProt P08246); assay: (§3) Inhibition of human neutrophil elastase
T1 sequence (whole entry): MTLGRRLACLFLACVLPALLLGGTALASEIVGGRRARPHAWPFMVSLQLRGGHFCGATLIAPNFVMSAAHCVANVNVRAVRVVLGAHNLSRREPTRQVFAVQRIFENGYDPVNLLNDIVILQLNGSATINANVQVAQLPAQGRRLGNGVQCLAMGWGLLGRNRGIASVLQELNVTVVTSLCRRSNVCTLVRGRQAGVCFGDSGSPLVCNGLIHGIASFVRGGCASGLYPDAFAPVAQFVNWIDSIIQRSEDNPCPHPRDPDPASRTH

Hepatitis C virus [10] = assay: Ratio of EC50 for Hepatitis C virus genotype 1b NS3/4A protease D168A mutant to EC50 Hepatitis C virus genotype 1b wild type NS3/4A protease; parameters: species or system Hepatitis C virus subtype 1b; summary of the method: as §2
Hepatitis C virus [11] = assay: Ratio of EC90 for Hepatitis C virus genotype 1b NS3/4A protease A156T mutant to EC90 Hepatitis C virus genotype 1b wild type NS3/4A protease; parameters: species or system Hepatitis C virus subtype 1b; summary of the method: as §2
Hepatitis C virus [12] = assay: Antiviral activity against Hepatitis C virus infected in human HuH7 cells assessed as viral RNA replication; format: functional, organism-based, Hepacivirus hominis; settings: Huh-7
Summary of the method: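 Subgenomic HCV replicon in Huh7 cells; inhibition of HCV RNA replication measured by extraction and amplification of HCV RNA. Each concentration run in triplicate and reported as mean; EC50 derived.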

Hepatitis C virus [13] = assay: Ratio of EC50 for Hepatitis C virus genotype 1b NS3/4A protease D168V mutant to EC50 Hepatitis C virus genotype 1b wild type NS3/4A protease; parameters: species or system Hepatitis C virus subtype 1b; summary of the method: as §2
Hepatitis C virus [14] = assay: Ratio of EC90 for Hepatitis C virus genotype 1b NS3/4A protease R155K mutant to EC90 Hepatitis C virus genotype 1b wild type NS3/4A protease; parameters: species or system Hepatitis C virus subtype 1b; summary of the method: as §2
Hepatitis C virus [15] = assay: Ratio of EC90 for Hepatitis C virus genotype 1b NS3/4A protease V36M mutant to EC90 Hepatitis C virus genotype 1b wild type NS3/4A protease; parameters: species or system Hepatitis C virus subtype 1b; summary of the method: as §2
Hepatitis C virus [16] = assay: Inhibition of Hepatitis C virus genotype 1b NS3/4A protease D168V mutant; parameters: species or system Hepatitis C virus subtype 1b; summary of the method: as §1
Hepatitis C virus [17] = assay: Ratio of EC50 for Hepatitis C virus genotype 1b NS3/4A protease R155K mutant to EC50 Hepatitis C virus genotype 1b wild type NS3/4A protease; parameters: species or system Hepatitis C virus subtype 1b; summary of the method: as §2
Hepatitis C virus [18] = assay: Ratio of EC90 for Hepatitis C virus genotype 1b NS3/4A protease A156S mutant to EC90 Hepatitis C virus genotype 1b wild type NS3/4A protease; parameters: species or system Hepatitis C virus subtype 1b; summary of the method: as §2
Hepatitis C virus [19] = assay: Inhibition of Hepatitis C virus genotype 1b wild type NS3/4A protease; parameters: species or system Hepatitis C virus subtype 1b; summary of the method: as §1
Hepatitis C virus [20] = assay: Ratio of EC50 for Hepatitis C virus genotype 1b NS3/4A protease V36M mutant to EC50 Hepatitis C virus genotype 1b wild type NS3/4A protease; parameters: species or system Hepatitis C virus subtype 1b; summary of the method: as §2
Hepatitis C virus [21] = assay: Inhibition of Hepatitis C virus genotype 1b NS3/4A protease D168A mutant; parameters: species or system Hepatitis C virus subtype 1b; summary of the method: as §1
Hepatitis C virus [22] = assay: Inhibition of Hepatitis C virus genotype 1b NS3/4A protease R155K mutant; parameters: species or system Hepatitis C virus subtype 1b; summary of the method: as §1
Hepatitis C virus [23] = assay: Ratio of EC90 for Hepatitis C virus genotype 1b NS3/4A protease D168A mutant to EC90 Hepatitis C virus genotype 1b wild type NS3/4A protease; parameters: species or system Hepatitis C virus subtype 1b; summary of the method: as §2
Hepatitis C virus [24] = assay: Ratio of EC50 for Hepatitis C virus genotype 1b NS3/4A protease A156T mutant to EC50 Hepatitis C virus genotype 1b wild type NS3/4A protease; parameters: species or system Hepatitis C virus subtype 1b; summary of the method: as §2
Huh-7 = assay: Cytotoxicity against human HuH7 cells; format: cell-based
Summary of the method: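 Huh7 cytotoxicity measured together with the replicon antiviral assay, by extraction and amplification of ribosomal RNA. Each concentration run in triplicate and reported as mean.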

Neutrophil elastase = target: T2, Neutrophil elastase (Homo sapiens, UniProt P08246); assay: as §3
T2 sequence (P08246 whole entry): T1 sequence (whole entry)

Vero = assay: Cytotoxicity against african green monkey Vero cells; format: cell-based; settings: chlorocebus sabaeus
Summary of the method: (§4)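 Cytotoxicity was profiled in three cell types: primary human peripheral blood mononuclear (PBM) cells, CEM (a human T-cell-derived line) and Vero (African green monkey kidney epithelial cells).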

PBMC = assay: Cytotoxicity against human PBMC; format: cell-based; summary of the method: as §4
CCRF-CEM = assay: Cytotoxicity against human CEM cells; format: cell-based; summary of the method: as §4

SMILES: CCC[C@H](NC(=O)[C@@H]1[C@H]2CCC[C@H]2CN1C(=O)[C@@H](NC(=O)[C@@H](NC(=O)c1cnccn1)C1CCCCC1)C(C)(C)C)C(=O)C(=O)NC1CC1
- EC50 (Hepatitis C virus [1]): 0.2 µM
- EC90 (Hepatitis C virus [1]): 1.5 µM
- IC50 (Cathepsin S): > 100 µM
- IC90 (Cathepsin S): > 100 µM
- Ratio (Hepatitis C virus [2]): 0.9
- IC50 (Prothrombin): < 1 µM
- IC90 (Prothrombin): < 1 µM
- EC50 (Hepatitis C virus [3]): 2.2 µM
- EC90 (Hepatitis C virus [3]): 52 µM
- Ratio EC50 (Hepatitis C virus [4]): 3.3
- Ratio EC50 (Hepatitis C virus [5]): 37
- EC50 (Hepatitis C virus [6]): 46 µM
- EC90 (Hepatitis C virus [6]): > 100 µM
- EC50 (Hepatitis C virus [7]): 0.51 µM
- EC90 (Hepatitis C virus [7]): 5.1 µM
- Ratio (Hepatitis C virus [8]): 1.9
- IC50 (Plasminogen): 8.7 µM
- IC90 [9]: > 100 µM
- Ratio EC50 (Hepatitis C virus [10]): 1
- Ratio (Hepatitis C virus [11]): >130
- EC50 (Hepatitis C virus [12]): 0.4 µM
- EC90 (Hepatitis C virus [12]): 0.9 µM
- Ratio EC50 (Hepatitis C virus [13]): 1.3
- Ratio (Hepatitis C virus [14]): 11
- Ratio (Hepatitis C virus [15]): 6.5
- EC50 (Hepatitis C virus [16]): 0.08 µM
- EC90 (Hepatitis C virus [16]): 0.74 µM
- Ratio EC50 (Hepatitis C virus [17]): 13
- Ratio (Hepatitis C virus [18]): 66
- EC50 (Hepatitis C virus [19]): 0.06 µM
- EC90 (Hepatitis C virus [19]): 0.78 µM
- Ratio EC50 (Hepatitis C virus [20]): 8.5
- EC50 (Hepatitis C virus [21]): 0.58 µM
- EC90 (Hepatitis C virus [21]): 0.69 µM
- EC50 (Hepatitis C virus [22]): 0.8 µM
- EC90 (Hepatitis C virus [22]): 8.3 µM
- Ratio (Hepatitis C virus [23]): 0.9
- Ratio EC50 (Hepatitis C virus [24]): 780
- CC50 (Huh-7): > 10 µM

SMILES: CC[C@@H]1C[C@]1(NC(=O)[C@@H]1C[C@@H]2CN1C(=O)[C@H](C(C)(C)C)NC(=O)OCC(C)(C)CCCCc1cccc3c1CN(C3)C(=O)O2)C(=O)NS(=O)(=O)C1CC1
- EC50 (Hepatitis C virus [1]): 0.0046 µM
- EC90 (Hepatitis C virus [1]): 0.01 µM
- IC50 (Cathepsin S): 78 µM
- IC90 (Cathepsin S): > 100 µM
- Ratio (Hepatitis C virus [2]): >77
- IC50 (Prothrombin): > 100 µM
- IC90 (Prothrombin): > 100 µM
- EC50 (Hepatitis C virus [3]): < 0.001 µM
- EC90 (Hepatitis C virus [3]): 0.017 µM
- Ratio EC50 (Hepatitis C virus [4]): 0.7
- EC50 (Hepatitis C virus [6]): 0.91 µM
- EC90 (Hepatitis C virus [6]): > 1 µM
- EC50 (Hepatitis C virus [7]): 0.045 µM
- EC90 (Hepatitis C virus [7]): 0.1 µM
- Ratio (Hepatitis C virus [8]): 0.8
- IC50 (Plasminogen): > 100 µM
- IC90 (Plasminogen): > 100 µM
- IC90 [9]: > 100 µM
- IC50 (Neutrophil elastase): > 100 µM
- Ratio EC50 (Hepatitis C virus [10]): 390
- Ratio (Hepatitis C virus [11]): >77
- Ratio (Hepatitis C virus [15]): 7.8
- EC50 (Hepatitis C virus [16]): > 1 µM
- EC90 (Hepatitis C virus [16]): > 1 µM
- Ratio (Hepatitis C virus [18]): 1.3
- EC50 (Hepatitis C virus [19]): 0.0062 µM
- EC90 (Hepatitis C virus [19]): 0.013 µM
- Ratio EC50 (Hepatitis C virus [20]): 7.2
- EC50 (Hepatitis C virus [21]): 2.4 µM
- EC90 (Hepatitis C virus [21]): 11 µM
- EC50 (Hepatitis C virus [22]): > 1 µM
- EC90 (Hepatitis C virus [22]): > 1 µM
- Ratio (Hepatitis C virus [23]): 840
- Ratio EC50 (Hepatitis C virus [24]): 150

SMILES: CCCC(NC(=O)C1N(C(=O)[C@@H](NC(=O)[C@@H](NC(=O)c2cnccn2)C2CCCCC2)C(C)(C)C)CC12CCCCC2)C(=O)C(=O)NC1CC1 (some centres undefined)
- EC50 (Hepatitis C virus [1]): > 1 µM
- EC90 (Hepatitis C virus [1]): 8.7 µM
- CC50 (Vero): 27 µM
- IC50 (Cathepsin S): > 100 µM
- IC90 (Cathepsin S): > 100 µM
- Ratio (Hepatitis C virus [2]): 0.3
- IC50 (Prothrombin): < 1 µM
- IC90 (Prothrombin): < 1.7 µM
- EC50 (Hepatitis C virus [3]): 43 µM
- EC90 (Hepatitis C virus [3]): > 100 µM
- Ratio EC50 (Hepatitis C virus [5]): 55
- EC50 (Hepatitis C virus [6]): > 100 µM
- EC90 (Hepatitis C virus [6]): > 100 µM
- EC50 (Hepatitis C virus [7]): 6.9 µM
- EC90 (Hepatitis C virus [7]): 75 µM
- Ratio (Hepatitis C virus [8]): 0.9
- IC50 (Plasminogen): > 100 µM
- IC90 (Plasminogen): > 100 µM
- IC90 [9]: 85 µM
- IC50 (Neutrophil elastase): 7.8 µM
- CC50 (PBMC): 32 µM
- Ratio EC50 (Hepatitis C virus [10]): 0.9
- Ratio (Hepatitis C virus [11]): >10
- EC50 (Hepatitis C virus [12]): 2.3 µM
- EC90 (Hepatitis C virus [12]): 6.4 µM
- Ratio EC50 (Hepatitis C virus [13]): 0.5
- Ratio (Hepatitis C virus [14]): 6.6
- Ratio (Hepatitis C virus [15]): 7.6
- EC50 (Hepatitis C virus [16]): 0.4 µM
- EC90 (Hepatitis C virus [16]): 3.3 µM
- Ratio EC50 (Hepatitis C virus [17]): 7.1
- CC50 (CCRF-CEM): 16 µM
- EC50 (Hepatitis C virus [19]): 0.78 µM
- EC90 (Hepatitis C virus [19]): 9.81 µM
- Ratio EC50 (Hepatitis C virus [20]): 8.8
- EC50 (Hepatitis C virus [21]): 0.72 µM
- EC90 (Hepatitis C virus [21]): 8.2 µM
- EC50 (Hepatitis C virus [22]): 5.5 µM
- EC90 (Hepatitis C virus [22]): 64 µM
- Ratio (Hepatitis C virus [23]): 0.8
- CC50 (Huh-7): > 10 µM

— ChEMBL document CHEMBL2440035, “Azetidines and spiro azetidines as novel P2 units in hepatitis C virus NS3 protease inhibitors” (Bioorg Med Chem Lett, 2013)
